IDH1 R132H inh = inhibitors of human IDH1 R132H; O75874; IDH1 R132H reductase, diaphorase/resazurin fluorescence, 60 min; inhibition, % at 10 µM; actives 0.18% (n = 70,000); in the data active means inhibition above about 34%; inconclusive means no clear call, values can overlap the other calls; inactive means below about 11%;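 further: 0% = DMSO and 100% = no enzyme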
Target sequence (O75874 whole entry R132H): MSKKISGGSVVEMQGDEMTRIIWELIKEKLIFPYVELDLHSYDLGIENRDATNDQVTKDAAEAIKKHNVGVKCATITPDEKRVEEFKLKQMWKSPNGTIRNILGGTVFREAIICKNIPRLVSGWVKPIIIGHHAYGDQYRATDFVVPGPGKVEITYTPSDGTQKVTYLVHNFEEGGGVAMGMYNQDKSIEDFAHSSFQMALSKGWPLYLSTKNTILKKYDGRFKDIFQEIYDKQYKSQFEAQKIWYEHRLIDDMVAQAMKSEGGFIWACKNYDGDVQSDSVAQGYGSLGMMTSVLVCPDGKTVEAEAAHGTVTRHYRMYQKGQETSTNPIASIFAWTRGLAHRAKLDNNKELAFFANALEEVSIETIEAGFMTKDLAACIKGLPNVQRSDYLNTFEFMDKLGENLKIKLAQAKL
KDM4C inh = blocks human GASC-1 (KDM4C) demethylase activity; Q9H3R0; GST-KDM4C 2-372, H3K9me3 peptide, LANCE TR-FRET; inhibition, % at 12.5 µM; actives 0.15% (n = 96,000); AID 720574;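 active means mean replicate inhibition above about 25%, with at least 55% of replicates also reaching it, limit read from the data, passing the limit was not always enough; inconclusive means only one of those two conditions met; inactive means neither condition met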
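reagent = H3K9me3 peptide substrate, Fe(II), 2-oxoglutarate | system = GST-tagged GASC-1 (JMJD2C) catalytic fragment, aa 2-372 | amount = enzyme final amount 10 nM | read-out = Fall in 671/618 emission ratio as inhibition | medium = HEPES buffer, pH 7.5, plus ascorbate | schedule = 30 min reaction, 60 min detection, RT | measured by = LANCE TR-FRET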
T cruzi growth-1 = T. cruzi proliferation inhibition; T. cruzi beta-gal in NIH3T3, GalScreen luminescence, 90 h; inhibition, % at 8.34 µM; actives 5.9% (n = 77,000); AID 624255;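 active means mean inhibition above about 93%, with at least 55% of replicates each passing it, limit read from the data, passing the limit was not always enough; inconclusive means only one of those two conditions holds; inactive means neither condition holds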
T cruzi growth-2 = Trypanosoma cruzi proliferation inhibition. shares compounds with T cruzi growth-1. actives 72% (n = 5,600). inhibition, % at 8.35 µM. T. cruzi beta-gal in NIH3T3, GalScreen luminescence, 90 h;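 active means mean replicate inhibition above about 95% and at least 55% of replicates individually reaching it, limit read from the data; inconclusive means only one of the two criteria is met; inactive means neither criterion is met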
T cruzi growth-3 = Trypanosoma cruzi proliferation inhibition | shares compounds with T cruzi growth-1 | T. cruzi beta-gal in NIH3T3, GalScreen luminescence, 90 h | inhibition, % at 2.09 µM | actives 21% (n = 5,600);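 active means mean inhibition above about 95%, with at least 55% of replicates also reaching it, limit read from the data; inconclusive means meets just one of the two conditions; inactive means meets neither condition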;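 further: plate controls were neutral control median for no effect and positive control median for full effect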
3T3 cytotox = kills mouse NIH/3T3 fibroblasts; shares compounds with T cruzi growth-1; NIH/3T3 viability, CellTiter-Glo ATP luminescence, 90 h; cytotoxicity (signal decrease), % at 8.35 µM; actives 14% (n = 5,600);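 active means mean signal decrease across replicates above about 35% based on untreated-well scatter, with enough replicates individually passing, limit read from the data; inconclusive means no rule stated though some were filed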;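 further: 0% = median of neutral control wells and 100% = median of positive control wells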
NIH3T3 tox 2 = NIH/3T3 (mouse) viability loss; NIH/3T3 viability, CellTiter-Glo ATP luminescence, 90 h; shares compounds with T cruzi growth-1; AID 651744; actives 56% (n = 5,600); inhibition, % at 24.9 µM;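 active means mean loss of cell viability signal at or above a set limit, and enough replicates individually reaching it; inconclusive means meets only the mean limit or only the replicate share; inactive means meets neither condition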;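 further: 0% = median of neutral control wells and 100% = median of positive control wells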
* = called active by the depositor; ? = inconclusive; · = no result shown. This excerpt belongs to a sample that is enriched for hits.

SMILES	IDH1 R132H inh	KDM4C inh	T cruzi growth-1	T cruzi growth-2	T cruzi growth-3	3T3 cytotox	NIH3T3 tox 2
O=C(Nc1cc(F)ccc1F)N1CCCCN2[C@H](CO)[C@@H](c3ccc(-c4cccnc4)cc3)[C@H]2C1	·	-1	61	·	·	·	·
CN(C)C(=O)c1ccc(-c2ccc([C@H]3[C@@H](C#N)N(C(=O)C4CCCCC4)[C@H]3CO)cc2)cc1	·	0	?	7	29	23	27*
CN1[C@H](C(=O)Nc2ccccc2)[C@@H](CO)[C@@H]2Cn3c(ccc(-c4ccccc4)c3=O)[C@@H]21	·	7	100*	59	-20	-1	?
C[C@@H]1CN([C@@H](C)CO)C(=O)c2cc(NS(=O)(=O)c3ccc(Cl)cc3)ccc2O[C@@H]1CN(C)S(=O)(=O)c1ccc(Cl)cc1	0	0	?	113*	42	28	65*
Cc1ccc(NC(=O)COc2ccc3cc(-c4ccc(F)cc4)c(=O)oc3c2)cc1	1	·	·	·	·	·	·
COc1ccc(-n2c(SCC(=O)Nc3ccc(Cl)cc3C)nnc2-c2ccccc2F)cc1	0	·	·	·	·	·	·
C[C@@H]1CN([C@H](C)CO)S(=O)(=O)c2ccc(C#CC3CC3)cc2O[C@@H]1CN(C)C(=O)c1cccc(F)c1	-2	1	·	·	·	·	·
Cc1cccc(S(=O)(=O)N2CC[C@@H]3[C@H](CO)Nc4ccc(-c5ccccc5F)cc4[C@@H]32)c1	·	0	-8	·	·	·	·
Cc1ccc(-n2c(SCC(=O)Nc3cccc(F)c3)nc3ccccc3c2=O)cc1	0	·	·	·	·	·	·
Cc1c(Br)c([N+](=O)[O-])nn1CC(=O)Nc1ccc(C#N)cc1	0	·	·	·	·	·	·
C[C@@H]1CN([C@H](C)CO)C(=O)c2cc(NC(=O)NC3CCCCC3)ccc2O[C@@H](C)CCCCO[C@H]1CN(C)C(=O)Nc1ccc(F)cc1	1	-2	·	·	·	·	·
CN(C)C(=O)c1ccc(-c2ccc([C@@H]3[C@H]4CN(C(=O)C5CC5)CCCCN4[C@H]3CO)cc2)cc1	·	0	26	·	·	·	·
C[C@H]1CN([C@@H](C)CO)S(=O)(=O)c2ccc(C#CCN(C)C)cc2O[C@H]1CN(C)Cc1ccccc1	2	3	?	105*	64	22	39*
COc1ccccc1-c1cc(-c2ccccc2)nc(SCC(=O)c2cc3ccccc3oc2=O)c1C#N	0	·	·	·	·	·	·
CCOc1ccccc1C1CC(=O)NC(C)=C1C(=O)OCC1CCCCC1 (stereo unspecified)	0	·	·	·	·	·	·
COc1ccccc1NC(=O)N1CCCCN2[C@H](C1)[C@H](c1ccc(C#Cc3ccccc3)cc1)[C@@H]2CO	·	0	114*	104*	80	27	30*
C[C@@H]1CCCCO[C@H](CN(C)S(=O)(=O)c2cccs2)[C@@H](C)CN([C@H](C)CO)C(=O)c2cc(NC(=O)NC3CCCCC3)ccc2O1	·	1	28	·	·	·	·
Cc1cccc(NC(=O)CSc2nnc(-c3ccc(N)cc3)n2C)c1	0	·	·	·	·	·	·
COc1ccc(NC(=O)Nc2ccc3c(c2)C(=O)N([C@@H](C)CO)C[C@@H](C)[C@H](CN(C)S(=O)(=O)c2ccc(F)cc2)OCCCC[C@@H](C)O3)cc1	1	-1	?	109*	44	-25	11
COc1cc(/C=C/C(=O)CC(=O)/C=C/c2ccc(O)c(OC)c2)ccc1O	0	·	·	·	·	·	·
COC(=O)c1cccc(NC(=O)CSc2n[nH]c(-c3ccc(Cl)cc3)n2)c1	1	·	·	·	·	·	·
C[C@@H]1CCCCO[C@@H](CN(C)S(=O)(=O)c2ccccc2)[C@H](C)CN([C@@H](C)CO)C(=O)c2cc(NC(=O)Nc3ccccc3)ccc2O1	-3	0	20	·	·	·	·
COc1ccc(S(=O)(=O)N(C)C[C@@H]2OCCCC[C@H](C)Oc3ccc(NC(=O)Nc4ccc(F)cc4)cc3C(=O)N([C@@H](C)CO)C[C@H]2C)cc1	·	-1	64	·	·	·	·
COc1ccc(S(=O)(=O)N2CCCCN3[C@H](CO)[C@@H](c4ccc(C#CC5CC5)cc4)[C@H]3C2)cc1	·	2	?	107*	106*	25	106*
C[C@@H]1CCCCO[C@@H](CN(C)S(=O)(=O)c2ccc(Cl)cc2)[C@H](C)CN([C@H](C)CO)C(=O)c2cc(NC(=O)Nc3ccc(C(F)(F)F)cc3)ccc2O1	·	2	70	·	·	·	·
SMILES	IDH1 R132H inh	KDM4C inh	T cruzi growth-1	T cruzi growth-2	T cruzi growth-3	3T3 cytotox	NIH3T3 tox 2
Cc1ccc(-c2nc(SC(CC(=O)O)c3ccccc3)n[nH]2)cc1 (stereo unspecified)	-1	·	·	·	·	·	·
CCc1cnc(N2[C@@H](C#N)[C@H](c3ccc(C#CC(C)C)cc3)[C@@H]2CO)s1	·	-1	107*	112*	52	-5	-2
O=C(C1CC1)N1CCCCN2[C@@H](CO)[C@@H](c3ccc(C#CC4CC4)cc3)[C@@H]2C1	·	·	50	·	·	·	·
COc1ccc(NC(=O)N2CCCCN3[C@H](CO)[C@H](c4ccc(C#CCC(C)C)cc4)[C@@H]3C2)cc1	·	-1	121*	108*	96*	?	83*
Cc1cccc(-c2ccc([C@@H]3[C@@H](CO)N4CCCCN(C(=O)c5ccc6c(c5)OCO6)C[C@H]34)cc2)c1	·	-1	106*	104*	35	26	103*
C[C@@H]1CN([C@H](C)CO)C(=O)c2cc(NC(=O)NC3CCCCC3)ccc2O[C@H]1CN(C)Cc1ccc(Cl)c(Cl)c1	2	0	93*	106*	-22	20	13
O=C(C[C@H]1CC[C@@H]2[C@H](COC[C@H](O)CN2Cc2cccc(C(F)(F)F)c2)O1)NCc1ccccc1	·	1	37	·	·	·	·
CCn1c(SCC(=O)Nc2cc3oc4ccccc4c3cc2OC)nnc1-c1cccnc1	0	·	·	·	·	·	·
C[C@@H]1CN([C@H](C)CO)S(=O)(=O)c2ccc(C#CC3CC3)cc2O[C@@H]1CN(C)CC1CCOCC1	0	-2	48	·	·	·	·
O=C(NCCCN1CCCC1=O)Nc1ccc(Br)cc1	0	·	·	·	·	·	·
Cn1cccc1CNCCCN1CCOCC1	0	·	·	·	·	·	·
COc1ccccc1NC(=O)N1CCCCN2[C@H](CO)[C@@H](c3ccc(-c4ccccc4)cc3)[C@@H]2C1	·	·	107*	108*	116*	24	105*
C[C@@H]1CN([C@H](C)CO)C(=O)c2cc(NC(=O)Nc3cccc4ccccc34)ccc2O[C@@H](C)CCCCO[C@@H]1CN(C)C(=O)C1CCCCC1	·	-1	105	·	·	·	·
